Here are results for two molecules from ChEMBL document CHEMBL4342513, “Implementation of the CYP Index for the Design of Selective Tryptophan-2,3-dioxygenase Inhibitors” (ACS Med Chem Lett, 2020).

Data set [1] concerns Mus musculus. The experiment in a line: In vivo inhibition of TDO in mouse assessed as blood tryptophan levels by measuring Cmax at 30 mg/kg (reference value: 340 microM). The format is functional, organism-based. Details: dose 30 mg/kg. Put shortly:
(§1)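 Mouse pharmacodynamic study with escalating doses up to 100 mg/kg and a vehicle-treated comparison group. Blood tryptophan concentration was followed over time.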

Data set [2] is described as follows: Cmax in mouse at 100 mg/kg. The class given is ADME, organism-based. Details: dose 100 mg/kg. The conditions noted are these: in vivo.
The nature of data set [3]: Clearance in rat liver microsomes. The class given is ADME, Microsome. The procedure, abridged:
(§2)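 Clearance was measured in liver microsome incubations from human, rat and mouse. It is expressed as scaled clearance in mL/min/kg.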
A general note: Liver microsomes are a subcellular fraction often used to study metabolism.

In data set [4] the test system is Mus musculus. The experiment in a line: In vivo inhibition of TDO in mouse assessed as blood tryptophan levels by measuring Cmax at 100 mg/kg (reference value: 340 microM). Details: dose 100 mg/kg. The format is functional, organism-based. The procedure, abridged: as §1
Data set [5] addresses Tryptophan 2,3-dioxygenase (Homo sapiens, UniProt P48775). The experiment in a line: Inhibition of TDO in human SW48 cells after 24 hrs by NFK green reagent based assay. The class given is cell-based.
For data set [6], the species on record is Homo sapiens. The experiment in a line: Selectivity index, ratio of IC50 for inhibition of CYP3A4 (unknown origin) to EC50 for inhibition of EC50 for inhibition of TDO in human SW48 cells. The class given is cell-based.
The nature of data set [7]: Kinetic solubility of compound. The conditions noted are these: read-out: Kinetic_solubility. The class given is physicochemical.
Data set [8] is filed under the species Homo sapiens. The experiment in a line: Selectivity index, ratio of EC50 for inhibition of IDO1 in human A172 cells in presence of IFNgamma to EC50 for inhibition of TDO in human SW48 cells. The class given is cell-based.
Data set [9] is described as follows: Clearance in human liver microsomes. The format is ADME, Microsome. The procedure, abridged: as §2
Data set [10] concerns Mus musculus. In words: In vivo inhibition of TDO in mouse assessed as blood tryptophan levels by measuring AUC at 100 mg/kg (reference value: 570 microM.hr). The class given is functional, organism-based. The procedure, abridged: as §1
Data set [11] can be described thus: Apparent permeability across apical to basolateral side in MDCK cells. The format is ADME, cell-based, Canis lupus familiaris. The settings on record: dog.
Data set [12] is described as follows: Volume of distribution at steady state in mouse. The conditions noted are these: in vivo, read-out: Vdss. The format is ADME, organism-based.
A short description of data set [13]: Protein binding in mouse plasma assessed as unbound fraction. The format is ADME, cell-free.
Data set [14] in a line: Oral bioavailability in mouse at 1 mg/kg dosed as cassette formulation. The format is ADME, organism-based. The conditions noted are these: in vivo.
Data set [15] in a line: AUC (infinity) in mouse at 10 mg/kg. The format is ADME, organism-based. Also noted: dose 10 mg/kg, time infinity. The settings on record: in vivo.
The nature of data set [16]: Clearance in mouse liver microsomes. The class given is ADME, Microsome. The procedure, abridged: as §2
The nature of data set [17]: Half life in mouse. The class given is ADME, organism-based. The settings on record: in vivo.
Data set [18] in a line: Clearance in iv dosed mouse plasma. The class given is ADME, organism-based. The procedure, abridged:
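Compounds were given to mice as discrete (single-compound) intravenous doses. Plasma clearance (CLp) is expressed in mL/min/kg.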

A further data set deals with Cytochrome P450 3A4 (Homo sapiens, UniProt P08684). The experiment in a line: Inhibition of CYP3A4 (unknown origin). The class given is ADME.
The nature of data set [19]: Cmax in mouse at 10 mg/kg. The format is ADME, organism-based. Also noted: dose 10 mg/kg. The conditions noted are these: in vivo.
Data set [20] can be described thus: AUC (infinity) in mouse at 30 mg/kg. The class given is ADME, organism-based. Also noted: dose 30 mg/kg, time infinity. The conditions noted are these: in vivo.
The test system of data set [21] is Mus musculus. The experiment in a line: In vivo inhibition of TDO in mouse assessed as blood tryptophan levels by measuring Cmax at 10 mg/kg (reference value: 340 microM). Also noted: dose 10 mg/kg. The format is functional, organism-based. The procedure, abridged:
as §1

Data set [22] is described as follows: Oral bioavailability in mouse at 5 mg/kg. The conditions noted are these: in vivo. The format is ADME, organism-based.
The nature of data set [23]: AUC (infinity) in mouse at 100 mg/kg. The conditions noted are these: in vivo. Also noted: dose 100 mg/kg, time infinity. The class given is ADME, organism-based.
Data set [24] is described as follows: Unbound clearance in mouse plasma. The class given is ADME, cell-free.
Data set [25] has as its system Mus musculus. In words: In vivo inhibition of TDO in mouse assessed as blood tryptophan levels by measuring AUC at 10 mg/kg (reference value: 570 microM.hr). The class given is functional, organism-based. The procedure, abridged:
as §1

Data set [26] is described as follows: Cmax in mouse at 30 mg/kg. Also noted: dose 30 mg/kg. The conditions noted are these: in vivo. The format is ADME, organism-based.
Data set [27] in a line: AUC (infinity) in mouse. The class given is ADME, organism-based. Also noted: time infinity. The conditions noted are these: in vivo.
Data set [28] addresses Indoleamine 2,3-dioxygenase 1 (Homo sapiens, UniProt P14902). The experiment in a line: Inhibition of IDO1 in human A172 cells after 24 hrs in presence of IFNgamma by NFK green reagent based assay. The format is cell-based.
Data set [29] has as its system Mus musculus. In words: In vivo inhibition of TDO in mouse assessed as blood tryptophan levels by measuring AUC at 30 mg/kg (reference value: 570 microM.hr). The format is functional, organism-based. Put shortly: as §1

As usually defined, the EC50 is the concentration that produces a half-maximal response. The term Papp A→B denotes the apparent permeability from the apical to the basolateral side of a cell layer. By fraction unbound is commonly meant the share of the substance not bound to proteins or other matrix. Usually AUC(0-inf) stands for the area under the concentration-time curve extrapolated to infinity. As a reminder, the half-life is the time in which the quantity being followed falls by half. For orientation: clearance means the rate of elimination divided by the concentration. In general, IC50 refers to the concentration needed to halve the response being measured.

In brackets after ≈: the same amount, converted by molar mass. Where only a bound is given, the exact number is not on record here.

Tryptophan 2,3-dioxygenase, sequence (P48775 whole entry): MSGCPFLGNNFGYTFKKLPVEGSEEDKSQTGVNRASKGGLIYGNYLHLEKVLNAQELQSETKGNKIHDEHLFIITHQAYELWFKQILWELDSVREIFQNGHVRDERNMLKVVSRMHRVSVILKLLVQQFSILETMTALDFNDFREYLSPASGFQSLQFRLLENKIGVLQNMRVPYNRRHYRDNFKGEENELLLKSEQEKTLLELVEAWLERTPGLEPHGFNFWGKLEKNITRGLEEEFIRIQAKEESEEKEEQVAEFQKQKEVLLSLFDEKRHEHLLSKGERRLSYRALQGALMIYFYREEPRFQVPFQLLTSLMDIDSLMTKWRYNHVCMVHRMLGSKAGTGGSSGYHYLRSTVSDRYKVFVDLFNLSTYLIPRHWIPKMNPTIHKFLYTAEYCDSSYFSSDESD
Cytochrome P450 3A4, sequence (P08684 whole entry): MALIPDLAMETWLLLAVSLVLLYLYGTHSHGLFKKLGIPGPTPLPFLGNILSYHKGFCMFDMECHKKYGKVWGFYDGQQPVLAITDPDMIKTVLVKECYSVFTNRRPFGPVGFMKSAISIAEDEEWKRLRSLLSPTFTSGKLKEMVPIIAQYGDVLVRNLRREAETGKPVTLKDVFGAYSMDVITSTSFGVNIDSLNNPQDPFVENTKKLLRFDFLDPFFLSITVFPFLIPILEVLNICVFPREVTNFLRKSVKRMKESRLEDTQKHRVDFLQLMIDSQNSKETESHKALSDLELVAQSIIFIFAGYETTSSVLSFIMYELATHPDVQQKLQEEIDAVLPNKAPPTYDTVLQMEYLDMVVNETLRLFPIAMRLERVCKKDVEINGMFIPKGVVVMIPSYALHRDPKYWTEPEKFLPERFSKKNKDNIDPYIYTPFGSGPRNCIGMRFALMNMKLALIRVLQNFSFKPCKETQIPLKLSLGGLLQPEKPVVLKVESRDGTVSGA
Indoleamine 2,3-dioxygenase 1, sequence (P14902 whole entry): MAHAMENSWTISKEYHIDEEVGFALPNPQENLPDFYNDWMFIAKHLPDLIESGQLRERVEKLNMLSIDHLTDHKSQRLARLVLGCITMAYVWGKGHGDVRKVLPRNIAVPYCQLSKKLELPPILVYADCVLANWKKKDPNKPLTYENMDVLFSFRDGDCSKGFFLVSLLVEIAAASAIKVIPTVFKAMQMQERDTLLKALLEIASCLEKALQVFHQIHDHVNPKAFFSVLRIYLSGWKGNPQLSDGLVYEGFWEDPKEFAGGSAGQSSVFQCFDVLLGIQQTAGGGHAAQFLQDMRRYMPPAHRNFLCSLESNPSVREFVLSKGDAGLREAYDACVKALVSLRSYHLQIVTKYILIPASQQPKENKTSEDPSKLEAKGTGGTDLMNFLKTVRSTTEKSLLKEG

Consider `O[C@@H]1c2cnccc2CC[C@H]1[C@H]1c2ccccc2-c2cncn21`, for which the Cmax was determined as 560 µM in the data set with Mus musculus [1]; 70 µM in [2]; 540 µM in the data set on Mus musculus [4]; 4.1 µM in data set [19]; 420 µM in the data set on Mus musculus [21]; 21.2 µM in data set [26]. Also, the CLhep predicted in data set [3] was 38 mL/min/kg; in [9] it was 6.9 mL/min/kg; in data set [16] it was 71 mL/min/kg. Also, the figures for the EC50 in [5] and in data set [28] were 50 nM and 1400 nM, respectively. The Ratio IC50/EC50 in the data set listed under Homo sapiens [6] was 48. Further, the solubility kinetic in [7] is 139 µM (≈ 42.2 µg/mL). For the same molecule, the Ratio EC50 in the data set listed under Homo sapiens [8] is 28. The AUC in the data set with Mus musculus [10] is 404000 ng·h/mL; in the data set on Mus musculus [25], 139000 ng·h/mL; in the data set on Mus musculus [29], 229000 ng·h/mL. The Papp A→B in data set [11] came out at 11 ×10⁻⁶ cm/s. In [12], the Vd is 1.4 L/kg. Besides, the fraction unbound in data set [13] turned out to be 0.07. In addition, the bioavailability in data set [14] amounted to 68%; in data set [22], 78%. Moreover, the AUC(0-inf) in [15] was 5 µM·h; in [20], 35 µM·h; in data set [23] it was 210 µM·h; in [27], 0.34 µM·h. Moreover, the half-life in data set [17] was 37.2 min. This molecule had a clearance in [18] of 29 mL/min/kg. The molecule also came in with an IC50 on Cytochrome P450 3A4 of 2400 nM. In addition, in [24], the CL free was determined as 410 mL/min/kg.
With `O[C@@H]1c2ccnn2CC[C@H]1[C@H]1c2ccccc2-c2cncn21`, the CLhep predicted was 37 mL/min/kg in [3], less than 3.9 mL/min/kg in [9] and 45 mL/min/kg in [16]. Besides, a half-maximal effect in data set [5] (EC50) was put at 130 nM. The Ratio IC50/EC50 in the data set filed under Homo sapiens [6] is greater than 77. Also, the solubility kinetic in [7] is 149 µM (≈ 43.6 µg/mL). Besides, the Ratio EC50 in the data set filed under Homo sapiens [8] was found to be 35. Besides, the Papp A→B in data set [11] was 13 ×10⁻⁶ cm/s. Further, in data set [12], the Vd turned out to be 1.1 L/kg. The fraction unbound in [13] was determined as 0.09. The bioavailability in data set [14] amounted to 140%; in data set [22] it was 70%. Also, the half-life in [17] is 46.8 min. In [18], this molecule displayed a clearance of 28 mL/min/kg. In addition, the IC50 on Cytochrome P450 3A4 was greater than 10000 nM. In data set [24], this molecule gave a CL free of 310 mL/min/kg. For the same molecule, the AUC(0-inf) in data set [27] was 0.81 µM·h.
